Source: PubChem (several laboratories)
RAM network inh = inhibitors of the yeast RAM network, primary screen, dse1pr::URA3 reporter, 5-FOA selection; 1.8% of 190,000 active; S. cerevisiae dse1pr::URA3 reporter, 5-FOA growth OD615, 2 d; analog-sensitive cbk1-as2 kinase mutant strain; AID 868, 2007; inhibition, % at 50 µM;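 active = inhibition above a set limit, 3 SD over mean compound inhibition, cut at about 8.4% in these data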;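 also: 0% = DMSO-only wells with no growth and 100% = 10 µM 1-NA-PP1 full growth; inhibition rescues growth on 5-FOA so higher OD means more RAM inhibition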
INS promoter inh = inhibitors of insulin promoter-driven GFP, primary screen, imaging, TRM-6 cells, eGFP reporter, cell count; 0.9% of 130,000 active; AID 1273, 2008; reporter expression induced with tamoxifen; inhibition, % at 2 µM;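 active = inhibition above the mean plus 3 SD, with well images judged a real hit on visual review, cut at about 60% in these data, passing the limit was not always enough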
NPY-Y2 PAM-ag = NPY-Y2 potentiators or agonists, primary screen, cell-based; Neuropeptide Y receptor type 2 (Homo sapiens), P49146; cells expressing NPY-Y2, potentiator/agonist read-out; activation, % at 3.6 µM; 0.45% of 220,000 active; AID 1359, 2008; in the data active = activation above about 27%;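 also: cells stimulated with NPY near EC25 plus isoproterenol at EC100; 0% = vehicle plus submaximal agonist and 100% = vehicle plus saturating agonist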
NPY Y1 blocker = NPY-Y1 receptor antagonists, primary screen, cell-based. inhibition, % at 3.6 µM. AID 1040, 2008. HEK293-CNG Y1 cells, membrane potential fluorescence; NPY at EC95, then isoproterenol. Neuropeptide Y receptor type 1 (Homo sapiens), P25929. 1% of 200,000 active;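 active = inhibition above the campaign mean inhibition of all tested compounds plus 3 SD, cut at about 20% in these data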;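 also: 0% = DMSO wells given NPY plus isoproterenol and 100% = isoproterenol alone without NPY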
Target sequence (P25929 whole entry, looked up): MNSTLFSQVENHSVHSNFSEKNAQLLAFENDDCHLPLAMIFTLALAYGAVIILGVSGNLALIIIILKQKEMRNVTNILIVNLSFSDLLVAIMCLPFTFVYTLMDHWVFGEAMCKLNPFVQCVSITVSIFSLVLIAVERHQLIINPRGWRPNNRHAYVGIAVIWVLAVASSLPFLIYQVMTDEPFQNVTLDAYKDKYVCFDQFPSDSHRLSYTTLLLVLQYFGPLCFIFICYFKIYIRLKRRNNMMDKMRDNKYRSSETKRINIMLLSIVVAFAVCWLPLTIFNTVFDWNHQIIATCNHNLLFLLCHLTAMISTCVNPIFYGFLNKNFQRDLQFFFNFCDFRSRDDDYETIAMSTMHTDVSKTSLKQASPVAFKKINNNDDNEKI
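Material: HEK293 Y1/CNG channel cell line; also added: NPY (25 nM), isoproterenol (1 µM), Ro 20-1724 (25 µM); doses: one concentration, 3.6 µM, in 0.4% DMSO; schedule: compound incubation 1 h at room temperature, readout 45 min post-stimulation; technique: membrane potential fluorescence; measure: fluorescence ratio normalized to % inhibition between controls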
NPY Y2 blocker = NPY-Y2 receptor antagonists, primary screen, cell-based; NPY-Y2 expressing cells, antagonist mode; inhibition, % at 2.7 µM; 0.99% of 140,000 active; AID 793, 2007; in the data active = inhibition above about 17%;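 also: 0% = vehicle with agonist challenge and 100% = reference antagonist with challenge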
NPY1 pot ag = NPY-Y1 receptor potentiators or agonists, primary screen, cell-based. AID 1304, 2008. NPY-Y1 expressing cells, potentiator/agonist activation. 0.37% of 220,000 active. activation, % at 3.6 µM; in the data active = activation above about 33%, passing the limit was not always enough;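 also: cells stimulated with NPY at EC10 then isoproterenol at EC100; 0% = low agonist plus stimulus and 100% = saturating agonist plus stimulus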
* marks the source's active call; other numbers are inactive results; i = inactive; · = not tested or not shown. Most compounds without a hit are left out; they make up all but 3.8% or so of the library.

SMILES | RAM network inh | INS promoter inh | NPY-Y2 PAM-ag | NPY Y1 blocker | NPY Y2 blocker | NPY1 pot ag
FC(F)(F)c1cccc(Sc2nc(-c3ccccc3)nnc2C(F)(F)F)c1 | 8.6* | 43 | 8 | 0 | 0 | -8
COCCNC(=O)CCCn1c(=O)c2cc(OC)c(OC)cc2n(CC(=O)Nc2ccccc2OC)c1=O | 3 | · | -6 | 21* | · | -5
COC(=O)/C(=N/Nc1ccccc1)N1CCCc2ccccc21 | 3 | · | -13 | 29* | 22* | 6
O=C(CSc1cccc2cccnc12)OCC(=O)c1ccc(Br)cc1 | 9.6* | 19 | -10 | 7 | 3 | 10
C=CCn1c(SC(C)C(=O)NCc2ccc3c(c2)OCO3)nnc1C1CCCCC1 (centres undefined) | 2 | -42 | -15 | 28* | 20* | -10
Cc1ccc(NC(=O)C(C)OC(=O)c2ccc(NS(=O)(=O)c3ccc(F)c(F)c3)cc2)cc1 (centres undefined) | 4 | 15 | 21 | 1 | 0 | 9
CCC(CC)NC(=O)c1cccc(NC(=O)C(C)C)c1 | 0 | 25 | 1 | 2 | -2 | -27
COC(=O)C(=Cc1ccc(OCc2ccc([N+](=O)[O-])cc2)c(OC)c1)C(=O)OC | 9.2* | -4 | -17 | 5 | 4 | -33
Cc1ccc(NC(=O)COC(=O)CN2C(=O)NC(C)(C)C2=O)cc1S(=O)(=O)N1CCOCC1 | -1 | 79* | -1 | 4 | · | 0
Cc1[nH]n(-c2ncc(-c3ccccc3)s2)c(=O)c1C(c1ccc(Br)cc1)C(C#N)C#N (centres undefined) | 11* | 17 | 20 | 1 | 0 | 3
CCOC(=O)N1CCN(c2ncnc3c2[nH]c2ccc(OC)cc23)CC1 | 3 | 91* | -14 | 6 | 3 | -7
CCCCCOc1ccc(Br)cc1/C(C)=N/NC1=NCCN1 | 0 | i | -21 | 27* | 54* | -46
O=C(COc1ncnc2ccc(Br)cc12)NCc1ccco1 | · | · | -11 | · | · | 23
O=C(NCc1ccccc1Cl)C(=O)NCC(c1ccco1)N1CCOCC1 (centres undefined) | 0 | 78* | -1 | 1 | · | 2
C/C(=N\Nc1ccc([N+](=O)[O-])cc1)c1ccc(C#N)cc1 | · | · | 14 | · | · | 20
CC1CCCc2sc3nc(NCc4ccco4)n4ncnc4c3c21 (centres undefined) | 3 | 7 | -38 | 39* | 28* | -25
COc1cc(C)ccc1OCCOc1c(Cl)cc(Cl)cc1Cl | 9.9* | -7 | 9 | 7 | 0 | -22
CC(C)NCC(O)Cn1c2c(c3ccccc31)CCc1c-2cnn1-c1ccccc1 (centres undefined) | -1 | 57 | 43* | -6 | 1 | 50*
CC[n+]1c(C)n(-c2ccccc2)c2ccc(C(=O)OC)cc21 | 0 | · | 8 | 4 | · | 10
CCCCn1c(-c2nonc2N)nc2ccccc21 | · | -29 | -10 | 2 | 9 | -31
CCC(c1nnnn1Cc1ccc(F)cc1)N1CCN(C2CCCCC2)CC1 (centres undefined) | -1 | 21 | -15 | 39* | 37* | -14
Cc1ccc(NCc2nnc(SCC(=O)O)n2Cc2ccccc2)cc1Cl | 3 | · | 1 | 0 | · | -14
COc1ccccc1C(=O)NNC(=O)c1nn(Cc2ccccc2)c(=O)c2ccccc12 | 4 | 80* | -7 | -2 | · | 1
Nn1cc(-c2ccccc2)nc1SCC(=O)N1CCN(S(=O)(=O)c2ccc3ccccc3c2)CC1 | 1 | 35 | 3 | 2 | -4 | -16
CCc1nccn1S(=O)(=O)c1cc(Br)ccc1OC | 2 | -45 | 6 | 0 | 3 | -10
SMILES | RAM network inh | INS promoter inh | NPY-Y2 PAM-ag | NPY Y1 blocker | NPY Y2 blocker | NPY1 pot ag
CCC(Sc1nc2ccccc2o1)C(=O)O (centres undefined) | 1 | · | -38 | 21* | · | -13
Cc1[nH]n(-c2nc(-c3ccc(Cl)cc3)cs2)c(=O)c1N=Nc1ccc(O)cc1 | 9.8* | · | 26 | -3 | · | 18
Cc1cc(C)c(S(C)(=O)=O)c(N(C)NC(=O)c2c(F)cccc2F)n1 | 1 | 0 | 6 | 1 | · | 13
CCOC(=O)c1cc(C#N)c(SCc2ccc(C#N)cc2)nc1C | 10* | 44 | 2 | 2 | 2 | -2
O=C(COc1c(Br)cc(Br)c2cccnc12)Nc1ccccc1F | 2 | 21 | -6 | -3 | · | -12
Cc1ccccc1C(=O)N1CCN(c2ccc(NC(=O)c3ccc4c(c3)OCO4)cc2)CC1 | 3 | -20 | 56* | -7 | · | 45*
COc1ccccc1CCc1nnc(CCC(=O)NCCCOc2cccnc2)o1 | 2 | · | -27 | -1 | · | -8
Clc1cccc(Nc2nc(-c3ccncc3)cs2)c1 | 2 | -33 | 51* | -18 | · | 46*
O=C(CSc1cn(Cc2cccc(F)c2)c2ccccc12)NCc1ccc(F)cc1 | 9.9* | -33 | 7 | 2 | 6 | -7
COc1ccccc1NC(=O)CCC(=O)OCc1cccc([N+](=O)[O-])c1 | 3 | · | 9 | -1 | · | -15
O=C(c1cccc([N+](=O)[O-])c1)c1ccc2c(c1)OCCOCCOCCOCCO2 | · | · | 7 | · | · | 9
CC[C@@H](C)[C@H](NC(=O)OC(C)(C)C)c1nnc(S(=O)(=O)Cc2cc(C)ccc2C)o1 | 5 | 72* | 2 | -4 | 1 | -14
CN(C(=O)/C=C/c1cnc2ccccc2c1)C1CCCCC1 | -1 | · | 3 | 7 | · | 17
CCOC(=O)c1c(-c2cccs2)csc1NC(=O)c1ccncc1 | 9.6* | · | 6 | -5 | 2 | 5
COc1ccc(CC(=O)Nc2c3c(nn2-c2cccc(C)c2C)CS(=O)C3)cc1OC (centres undefined) | 2 | -40 | 5 | -3 | -3 | 2
O=C(Cn1c2[n+](c3ccccc31)CC(O)CS2)c1ccccc1 (centres undefined) | 1 | · | 1 | 3 | · | 8
CCOc1ccc(NS(=O)(=O)c2ccc3[nH]cc(C(=O)NCC4CCCO4)c(=O)c3c2)cc1 (centres undefined) | 9.3* | · | 2 | 1 | 1 | -3
CC(C)C(=O)Nc1cc(C(F)(F)F)ccc1N1CCOCC1 | 1 | 19 | 4 | 2 | 0 | 10
